Bioassay records from PubChem BioAssay.
OX1R antag-1 – OX1R (HCRTR1) antagonists, primary screen, fluorescence, CHO/OX1R cells, Fluo-8 calcium, orexin A; Fluo-8 calcium fluorescence; inhibition, % at 5 µM; 330,000 compounds, 0.43% hits; AID 434989, 2010;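 active = inhibition above its plate's threshold, mean inhibition of all tested compounds on the plate plus 3 SD, cut at about 37% in these data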
CHO parental Ca – ATP-evoked calcium signal inhibitors, parental CHO, primary screen, counter-screen for OX1R antagonist project, cell-based, fluorescence, Fluo-8 calcium dye. parental CHO-K1, ATP-induced calcium, Fluo-8 fluorescence. inhibition, % at 5.6 µM. 330,000 compounds, 0.63% hits;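 active = inhibition above that plate's mean sample inhibition plus 3 SD, cut at about 26% in these data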
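Test system: parental CHO cells; detection: calcium-sensitive Fluo-8 fluorescence; evaluation: percent inhibition of calcium signal; also added: ATP as calcium-mobilizing challenge; repeats: one well per compound; control set: ATP-challenged DMSO wells low, unchallenged DMSO wells high; compound: single nominal dose of 5.6 µM per compound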
GalR3 antagonist – GalR3 antagonists in HEK293 cells, primary screen, cell-based, fluorescence readout | HEK293 GalR3-CNG cAMP membrane potential fluorescence; galR3 body fused to GalR1 C-terminus | inhibition, % at 3 µM | 360,000 compounds, 0.44% hits | AID 651719, 2012;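 active = inhibition above the screen-wide average plus 3 SD, cut at about 13% in these data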;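 note: forskolin and galanin both at EC90 stimulate the cells; cAMP rise reported by CNG channel membrane potential dye signal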
GPR7 antagonist – GPR7 receptor antagonists, primary screen, cell-based, fluorescence, single concentration. AID 1861, 2009. GPR7-expressing cells, fluorescence antagonist assay. 290,000 compounds, 1.1% hits. inhibition, % at 4.4 µM. Neuropeptides B/W receptor type 1 (Homo sapiens), P48145; in the data active = inhibition above about 16%, passing the limit was not always enough;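 note: cells stimulated with the agonist NPW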
Target sequence (P48145 whole entry, looked up): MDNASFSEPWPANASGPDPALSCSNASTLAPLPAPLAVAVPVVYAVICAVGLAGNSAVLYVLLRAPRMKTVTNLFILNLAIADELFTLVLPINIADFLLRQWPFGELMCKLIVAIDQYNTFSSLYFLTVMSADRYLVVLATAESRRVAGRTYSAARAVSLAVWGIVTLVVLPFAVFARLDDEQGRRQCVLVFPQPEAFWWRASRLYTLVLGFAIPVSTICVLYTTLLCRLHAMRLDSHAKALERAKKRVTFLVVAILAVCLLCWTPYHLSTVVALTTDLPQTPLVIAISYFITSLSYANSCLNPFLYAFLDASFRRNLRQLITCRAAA
OX1R antag-2 – antagonists of human orexin 1 receptor (OX1R) | inhibition, % at 6.6 µM | 330,000 compounds, 1.8% hits | Orexin/Hypocretin receptor type 1 (Homo sapiens), O43613 | OX1R-expressing cells, FRET antagonist read-out; in the data active = inhibition mostly above about 38%, no sharp cut-off; inactive = mostly below about 40%
GalR3 conf – GalR3 antagonist hit confirmation, cell-based, fluorescence, triplicate; inhibition, % at 3 µM; HEK293 GalR3 CNG cAMP biosensor, membrane potential fluorescence; galR3 fused to GalR1 carboxy tail; challenged with forskolin and galanin at EC90; AID 652245, 2013; shares compounds with GalR3 antagonist; 1,600 compounds, 59% hits;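 active = inhibition above the primary screen's cutoff, the mean inhibition of all screened compounds plus 3 SD, cut at about 13% in these data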
HEK-CNG parental – nonspecific cAMP agonists in parental HEK-CNG cells, counter-screen for GalR3 antagonist project, cell-based, fluorescence, high throughput; shares compounds with GalR3 antagonist; HEK293-CNG parental cells, cAMP membrane potential fluorescence; normalised: DMSO wells 0%, forskolin wells 100%; activation, % at 3 µM; 1,600 compounds, 10% hits; AID 652268, 2013; in the data active = activation above about 1.3%
Large screens that a line does not name were inactive (follow-up assays come after a bar, where shown). A selection: hits, their analogues and other compounds. The true share with any hit is near 3.1%.

COc1cc2c(cc1OC)-c1cc(Nc3ccc(N(C)C)cc3)nc(=O)n1CC2	GalR3 antagonist 36 | GalR3 conf 55 | HEK-CNG parental inactive
Cc1ccc(S(=O)(=O)N2CCN(C(=O)COC(=O)CCOc3ccc(C(C)(C)C)cc3)CC2)cc1	GalR3 antagonist 20 (no result: GPR7 antagonist) | GalR3 conf 20 | HEK-CNG parental inactive
CC1CC(=O)NN=C1c1ccc(N(C)C)c([N+](=O)[O-])c1 (stereo unspecified)	GalR3 antagonist 60 | GalR3 conf 69 | HEK-CNG parental inactive
O=C(NCc1ccncc1)C(=O)NCC1OCCN1S(=O)(=O)c1cc(F)ccc1F (stereo unspecified)	none
Clc1ccc(C[n+]2cc(-c3ccccc3)n3c2CCC3)cc1Cl	none
Cc1cc(CSc2ccccc2)ccc1NC(=O)c1ccc(CN2CCOCC2)cc1	GalR3 antagonist 106 | GalR3 conf 122 | HEK-CNG parental inactive
O=C(CSc1cn[nH]n1)Nc1cccc(C(F)(F)F)c1	none
COC(=O)C=C1CCC2C3CC(F)C4(O)CC(=O)CCC4(C)C3C(=O)CC12C (stereo unspecified)	none (no result: OX1R antag-1, CHO parental Ca, GPR7 antagonist, OX1R antag-2)
O=C(NCCN1CCOCC1)C1CCCN(S(=O)(=O)c2ccc(F)cc2)C1 (stereo unspecified)	none
CCn1c(=O)c(C(=O)NNC(=O)c2ccc(Cl)cc2Cl)c(O)c2ccccc21	none
COc1cc(/C=N\NC(=O)c2ccc(-c3ccccc3)cc2)cc(Br)c1O	GalR3 antagonist 14.5 | GalR3 conf 40.8 | HEK-CNG parental inactive
CCNC(=O)O[C@@H]1C=C[C@@H](C#Cc2ccc(C(C)(C)C)cc2)O[C@@H]1COC(C)=O	none (no result: OX1R antag-1, CHO parental Ca, GPR7 antagonist, OX1R antag-2)
CCOC(=O)c1ccc(NC(=O)c2ccc(CN3CCc4ccccc4C3)cc2)cc1	GalR3 antagonist 71 | GalR3 conf 110 | HEK-CNG parental inactive
COc1cc2c(cc1OC)C(c1ccc3c(c1)OCO3)C1=C(CC(C)(C)CC1=O)N2 (stereo unspecified)	GalR3 antagonist 13.4 | GalR3 conf 29.3 | HEK-CNG parental inactive
O=C(Nc1ccncc1)c1ccc(-c2ccccc2)cc1	OX1R antag-1 47.0, CHO parental Ca 58.3 (no result: GalR3 antagonist) | GalR3 conf 56.3 | HEK-CNG parental inactive
O=C(O)c1ccc(Nc2cccc(F)c2)c([N+](=O)[O-])c1	none
CCN(CC)c1ccc(Nc2cc3n(c(=O)n2)CCc2cc(OC)c(OC)cc2-3)cc1	GalR3 antagonist 47 | GalR3 conf 64 | HEK-CNG parental inactive
COc1cccc(C(=O)Nc2c3c(nn2-c2ccc(Cl)cc2)CS(=O)(=O)C3)c1OC	none
O=C(NCc1ccccc1)C(c1ccccc1)N(C(=O)c1csnn1)C1CCCC1 (stereo unspecified)	none
CCN(CC)c1ccc(C2=NNC(=O)CC2C)cc1[N+](=O)[O-] (stereo unspecified)	GalR3 antagonist 52 | GalR3 conf 65 | HEK-CNG parental inactive
CCS(=O)c1ccccc1C(=O)OCC(=O)Nc1cccc(S(=O)(=O)N2CCCCC2)c1 (stereo unspecified)	GalR3 antagonist 91.7 (no result: GPR7 antagonist) | GalR3 conf 96.0 | HEK-CNG parental inactive
O=C1[C@H](Cc2ccccc2)NCCCC[C@@H](c2ccc(Cl)cc2)N1Cc1ccccc1	none (no result: OX1R antag-1, CHO parental Ca, GalR3 antagonist, GPR7 antagonist, OX1R antag-2) | GalR3 conf inactive | HEK-CNG parental 2.3
COC(=O)c1cc2c(c3c4cc(F)ccc4n(S(=O)(=O)c4ccccc4)c13)C(=O)N(Cc1ccc(C(F)(F)F)cc1)C2	none (no result: OX1R antag-1, CHO parental Ca, GPR7 antagonist, OX1R antag-2)
COc1ccc(Cl)cc1NC(=O)CN(C)C1CCCCC1	none
COc1cccc(NC(=O)c2ccc(CN3CCc4ccccc4C3)cc2)c1	GalR3 antagonist 46 | GalR3 conf 102 | HEK-CNG parental inactive
c1cncc(Oc2ccc(NCCc3c[nH]c4ccccc34)cc2)c1	none (no result: OX1R antag-1, CHO parental Ca, GPR7 antagonist, OX1R antag-2)
O=C(NCc1ccccc1)c1cc(C2COCCN2C(=O)C/C=C/c2ccccc2)on1 (stereo unspecified)	none (no result: OX1R antag-1, CHO parental Ca, GPR7 antagonist, OX1R antag-2)
COc1ccc(C(=O)CSc2n[nH]c(=O)[nH]c2=O)cc1	none
